Screens: PubChem BioAssay, Sanford-Burnham Center for Chemical Genomics
APJ antagonist: antagonists of human APJ apelin receptor. actives 0.32% (n = 330,000). CHO-K1 APJ beta-arrestin complementation, luminescence. inhibition, % at 20 µM;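 active means inhibition above about 40% at 20 µM, limit read from the data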;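 further: cells challenged with 10 nM apelin-13 agonist together with compound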
CXCR6 block: blocks human CXCR6 beta-arrestin recruitment. AID 602244. actives 0.36% (n = 360,000). O00574. CHO-K1 PathHunter CXCR6 beta-arrestin, luminescence. inhibition, % at 20 µM; in the data active means inhibition above about 34%, passing the limit was not always enough;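 further: antagonist mode with CXCL16 agonist at 10 nM final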
Target sequence (O00574 whole entry, looked up): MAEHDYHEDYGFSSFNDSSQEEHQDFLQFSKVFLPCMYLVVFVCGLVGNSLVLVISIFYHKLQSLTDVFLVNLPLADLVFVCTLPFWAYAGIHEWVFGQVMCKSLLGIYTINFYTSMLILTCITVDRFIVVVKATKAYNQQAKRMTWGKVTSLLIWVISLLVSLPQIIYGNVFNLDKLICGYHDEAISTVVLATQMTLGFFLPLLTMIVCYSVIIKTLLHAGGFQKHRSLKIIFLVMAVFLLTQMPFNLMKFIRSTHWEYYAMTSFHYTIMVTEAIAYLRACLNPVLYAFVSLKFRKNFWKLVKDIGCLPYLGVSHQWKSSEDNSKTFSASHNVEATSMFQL
APJ ag: activates the human apelin receptor APJ | P35414 | CHO-K1 APJ PathHunter beta-arrestin, luminescence; 0% DMSO wells, 100% apelin | activation, % at 20 µM | actives 0.11% (n = 330,000) | AID 2520;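 active means activation more than six SD over the plate average, tested at 20 µM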
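Assay system: CHO-K1 APJ beta-arrestin complementation cell line / Compound: single test compound dose, 20 µM final, 1% DMSO / Times: overnight seeding, 90 min compound at 25 °C, 1 h detection / Technique: beta-gal luminescence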
EBI2 block: antagonists of human EBI2 receptor; P32249; EBI2 beta-arrestin recruitment, luminescence, 7a,25-OHC stimulated; inhibition, % at 5 µM; actives 0.81% (n = 360,000); AID 651636; in the data active means inhibition above about 38%;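 further: enzyme fragment complementation signal reports receptor beta-arrestin coupling in cells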
CCR6 antag: antagonists of human CCR6 receptor | P51684 | CHO-K1 CCR6 PathHunter beta-arrestin, luminescence, CCL20-stimulated | inhibition, % at 20 µM | actives 0.49% (n = 340,000) | AID 493098;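 active means compounds whose inhibition of the agonist-driven luminescence signal at 20 µM reaches about 50%, limit read from the data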;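 further: cells stimulated with CCL20 at 14 nM final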
APJ antag conf: APJ receptor antagonism confirmation | shares compounds with APJ antagonist | APJ beta-arrestin recruitment, luminescence, antagonist mode | inhibition, % at 20 µM | actives 66% (n = 950); in the data active means inhibition above about 50%
Each line names hits and unclear results; the compound was inactive in the other large screens (follow-up assays come after a bar, where shown). A selection: hits, their analogues and other compounds. The true share with any hit is near 1.5%.

CC(=Cc1ccccc1)C(=O)c1ccccc1	none (no result: APJ antagonist, APJ ag, CCR6 antag)
Cc1cccc(/C(N)=N/OC(=O)Cc2cccc3ccccc23)c1	none
CC(C)OCC1CO1 (configuration not stated)	none
COc1ccc(S(=O)(=O)NNc2nc(C)cc(C)n2)cc1[N+](=O)[O-]	APJ antagonist 61.6 | APJ antag conf 114.2
CCSC1(SCC)N=C(N)C2(C#N)C(c3ccc(OC)c(OC)c3OC)C12C#N (configuration not stated)	APJ antagonist 51.1, CCR6 antag 57.8 | APJ antag conf 71.5
Cc1cc(C)cc(N(CC(=O)NCCSc2ccccn2)S(=O)(=O)c2ccccc2)c1	APJ antagonist 42.8 | APJ antag conf inactive
Cc1ccc(OCC(=O)c2ccc3c(c2)CCCC3)cc1C	none
CCOc1ccc(/C=C2/SC(=S)N(C(C(=O)O)c3ccccc3)C2=O)cc1OCC (configuration not stated)	none (no result: APJ antagonist, APJ ag)
O=C(OCC(=O)c1ccc(Cl)cc1Cl)c1ccc2c(c1)C(=O)N(c1cccc3ncccc13)C2=O	APJ antagonist 56 | APJ antag conf 73
C[N+](C)(CC#Cc1ccccc1)CC(=O)c1ccccc1	none
CCCOc1ccc(C2C(=O)N(C3CCCCC3)CC(=O)N2CCCOCC)cc1OC (configuration not stated)	none
Cc1ccc2[nH]c3c(c2c1)CN(C(=O)CN1CCN(c2cccc(C)c2C)CC1)CC3	none
CN(Cc1ccccc1)C(=O)COc1cc(Cl)ccc1Cl	none
O=C/C(=C\Nc1ccc(S(=O)(=O)CCO)cc1)c1nc2cc(Cl)ccc2o1	APJ antagonist 104.8 | APJ antag conf inactive
CC(=O)c1cccc(NC(=O)Cn2cnc(S(=O)(=O)N3CCC(C)CC3)c2)c1	APJ antagonist 42 | APJ antag conf inactive
CN(CCCS(=O)(=O)[O-])c1ccc(/C=C/c2ccc3ccccc3[n+]2C)cc1	none
O=C(c1ccco1)N1CCN(C(=O)C2(S(=O)(=O)c3ccc(Cl)cc3)CC2)CC1	APJ antagonist 41 | APJ antag conf inactive
O=C(CCCn1c(=S)[nH]c2cc3c(cc2c1=O)OCO3)NCc1cccc(Cl)c1	none
NC(=O)c1ccccc1NCC(=O)c1ccc(F)cc1	APJ antagonist 82.1, CCR6 antag 99.2 | APJ antag conf 139.6
COc1cc(Br)cc(/C=C/c2ccc3cccc(O)c3n2)c1O	none
Cc1c(Nc2nc(-c3ccc(Cl)cc3)cs2)c(=O)n(-c2ccccc2)n1C	none
CN(N=Cc1ccccc1O)c1ccc2ccccc2n1	none (no result: APJ antagonist, APJ ag, CCR6 antag)
N#Cc1c(N)n(CCc2ccc(F)cc2)c2nc3ccccc3nc12	APJ antagonist 65 | APJ antag conf inactive
O=C(CCC(=O)OCC(=O)c1cccc([N+](=O)[O-])c1)NC1CCCCC1	APJ antagonist 43, CCR6 antag 58 | APJ antag conf 99
COc1ccc(C(=O)CNc2cccc(F)c2)cc1	APJ antagonist 45, CCR6 antag 60 | APJ antag conf 95
COc1ccc(OCCN2CCC(C(=O)NC(c3ccc(OC)cc3)c3ccccn3)CC2)cc1 (configuration not stated)	none (no result: APJ antagonist, APJ ag, CCR6 antag)
N#Cc1ccsc1NC(=O)CN1C(=O)NC2(CCCCC2)C1=O	none
O=S(=O)(O)c1cc(O)c2c(O)c(N=Nc3cc(Cl)ccc3O)c(S(=O)(=O)O)cc2c1	APJ antagonist 40, CCR6 antag 60 | APJ antag conf 70
Cc1ccc(OCC(=O)OCC(=O)c2cccc([N+](=O)[O-])c2)cc1C	APJ antagonist 57, CCR6 antag 51 | APJ antag conf 55
CCCOC(=O)C1=C(C)NC2=C(C(=O)CCC2)C1c1cccs1 (configuration not stated)	none
O=[N+]([O-])c1cc(S(=O)(=O)Nc2cccc(Cl)c2)ccc1N/N=C/c1ccc(N2CCOCC2)cc1	APJ antagonist 48.5, CCR6 antag 50.3 | APJ antag conf 95.5
Cc1ccc(C2CC(=O)C(C=NCCN3CCN(C(=S)Nc4ccc(F)cc4)CC3)=C(O)C2)cc1 (configuration not stated)	none
CC1CCC/C(=C\c2ccc(O)cc2)C1=O (configuration not stated)	none
